Assay results as given in publication PMC9476207 (ACS Omega, 2022).

Assays:
Assay in all cases: NCI-60 single-dose antiproliferative screen
Format in all cases: cell-based
[1] = test system: NCI-H322M; settings: Homo sapiens, 48 h, read-out: growth percent
In short: (§1)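 NCI-60 protocol. Lines were grown in RPMI 1640 with 5% FBS and 2 mM L-glutamine, plated and incubated 24 h at 37 °C; time-zero plates were TCA-fixed. The test compound was dissolved in DMSO, diluted in medium with 50 μg/mL gentamicin and given once at a final 10^-5 M (DMSO control) for 48 h. Cells were fixed with cold TCA (1 h, 4 °C) and stained with 0.4% SRB in 1% acetic acid for 10 min. Dye was dissolved in 10 mM Trizma base and read at 515 nm. Growth percent was calculated from time-zero, test and control ODs.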

[2] = test system: RPMI-8226; settings: Homo sapiens, RPMI-8226, 48 h, read-out: growth percent
In short: as §1

[3] = test system: COLO205; settings: Homo sapiens, COLO 205, 48 h, read-out: growth percent
In short: as §1

[4] = test system: MDA-MB-435; settings: Homo sapiens, MDA-MB-435, 48 h, read-out: growth percent
In short: as §1

[5] = test system: HOP-92; settings: Homo sapiens, HOP-92, 48 h, read-out: growth percent
In short: as §1

[6] = test system: T-47D; settings: Homo sapiens, T47D, 48 h, read-out: growth percent
In short: (§2)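 Cells grown in RPMI 1640 with 5% FBS and 2 mM L-glutamine, plated and held 24 h at 37 °C; time-zero plates TCA-fixed. DMSO stocks were diluted in gentamicin-containing medium to a final 10^-5 M, with a DMSO-only control. Exposure 48 h, 5% CO2. Adherent cells TCA-fixed 1 h at 4 °C, stained with 0.4% SRB, solubilised in 10 mM Trizma base, read at 515 nm. Growth percent derived from ODtzero, ODtest and ODctrl.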

[7] = test system: OVCAR-3; settings: Homo sapiens, OVCAR-3, 48 h, read-out: growth percent
In short: as §1

[8] = test system: HOP-62; settings: Homo sapiens, HOP-62, 48 h, read-out: growth percent
In short: as §1

[9] = test system: NCI-H460; settings: Homo sapiens, NCI-H460, 48 h, read-out: growth percent
In short: as §1

[10] = test system: MOLT-4; settings: Homo sapiens, MOLT-4, 48 h, read-out: growth percent
In short: as §1

[11] = test system: U251; settings: Homo sapiens, U-251, 48 h, read-out: growth percent
In short: as §2

[12] = test system: OVCAR-8; settings: Homo sapiens, OVCAR-8, 48 h, read-out: growth percent
In short: as §1

[13] = test system: EKVX; settings: Homo sapiens, 48 h, read-out: growth percent
In short: as §1

[14] = test system: 786-0; settings: Homo sapiens, 786-0, 48 h, read-out: growth percent
In short: as §1

[15] = test system: OVCAR-4; settings: Homo sapiens, OVCAR-4, 48 h, read-out: growth percent
In short: as §1

[16] = test system: UO-31; settings: Homo sapiens, UO-31, 48 h, read-out: growth percent
In short: as §2

[17] = test system: NCI-H226; settings: Homo sapiens, NCI-H226, 48 h, read-out: growth percent
In short: as §1

[18] = test system: HCT-15; settings: Homo sapiens, HCT-15, 48 h, read-out: growth percent
In short: as §1

[19] = test system: LOX IMVI; settings: Homo sapiens, 48 h, read-out: growth percent
In short: as §1

[20] = test system: SN12C; settings: Homo sapiens, 48 h, read-out: growth percent
In short: as §2

[21] = test system: MDA-MB-468; settings: Homo sapiens, MDA-MB-468, 48 h, read-out: growth percent
In short: as §1

[22] = test system: TK-10; settings: Homo sapiens, TK-10, 48 h, read-out: growth percent
In short: as §2

[23] = test system: MALME-3M; settings: Homo sapiens, 48 h, read-out: growth percent
In short: as §1

[24] = test system: NCI/ADR-RES; settings: Homo sapiens, 48 h, read-out: growth percent
In short: as §1

[25] = test system: M14; settings: Homo sapiens, M14, 48 h, read-out: growth percent
In short: as §1

[26] = test system: SF-295; settings: Homo sapiens, SF-295, 48 h, read-out: growth percent
In short: as §1

[27] = test system: SK-OV-3; settings: Homo sapiens, SK-OV-3, 48 h, read-out: growth percent
In short: as §2

[28] = test system: HS 578T; settings: Homo sapiens, 48 h, read-out: growth percent
In short: as §1

[29] = test system: SK-MEL-5; settings: Homo sapiens, SK-MEL-5, 48 h, read-out: growth percent
In short: as §2

[30] = test system: CAKI-1; settings: Homo sapiens, CAKI-1, 48 h, read-out: growth percent
In short: as §1

[31] = test system: RXF 393; settings: Homo sapiens, RXF 393, 48 h, read-out: growth percent
In short: as §1

[32] = test system: OVCAR-5; settings: Homo sapiens, OVCAR-5, 48 h, read-out: growth percent
In short: as §1

[33] = test system: SNB-19; settings: Homo sapiens, SNB-19, 48 h, read-out: growth percent
In short: as §2

[34] = test system: DU-145; settings: Homo sapiens, DU-145, 48 h, read-out: growth percent
In short: as §1

[35] = test system: SF-268; settings: Homo sapiens, SF-268, 48 h, read-out: growth percent
In short: as §1

[36] = test system: NCI-H522; settings: Homo sapiens, NCI-H522, 48 h, read-out: growth percent
In short: as §1

COc1cc(CNC(=O)CCCC/C=C/C(C)C)ccc1OCc1cn(-c2ccc(Cl)c(Cl)c2)nn1 [14d, (E)-N-(4-((1-(3,4-Dichlorophenyl)-1H-1,2,3-triazol-4-yl)methoxy)-3-methoxybenzyl)-8-methylnon-6-enamide]
activity at 10 µM [1]: 93.2%
activity at 10 µM [2]: 78.1%
activity at 10 µM [3]: 111%
activity at 10 µM [4]: 94.2%
activity at 10 µM [5]: 78.7%
activity at 10 µM [6]: 87%
activity at 10 µM [7]: 92.4%
activity at 10 µM [8]: 90.4%
activity at 10 µM [9]: 101%
activity at 10 µM [10]: 86.4%
activity at 10 µM [11]: 91.9%
activity at 10 µM [12]: 91%
activity at 10 µM [13]: 76.2%
activity at 10 µM [14]: 96.3%
activity at 10 µM [15]: 69.5%
activity at 10 µM [16]: 103%
activity at 10 µM [17]: 76.6%
activity at 10 µM [18]: 93.6%
activity at 10 µM [19]: 87%
activity at 10 µM [20]: 113%
activity at 10 µM [21]: 71.6%
activity at 10 µM [22]: 88.6%
activity at 10 µM [23]: 105%
activity at 10 µM [24]: 91.1%
activity at 10 µM [25]: 92.7%
activity at 10 µM [26]: 94.6%
activity at 10 µM [27]: 97.2%
activity at 10 µM [28]: 84%
activity at 10 µM [29]: 81.6%
activity at 10 µM [30]: 58.3%
activity at 10 µM [31]: 101%
activity at 10 µM [32]: 102%
activity at 10 µM [33]: 87.3%
activity at 10 µM [34]: 86.5%
activity at 10 µM [35]: 93.3%
activity at 10 µM [36]: 69.3%

COc1cc(CNC(=O)CCCC/C=C/C(C)C)ccc1OCc1cn(-c2ccc([N+](=O)[O-])cc2)nn1 [14e, (E)-N-(3-Methoxy-4-((1-(4-nitrophenyl)-1H-1,2,3-triazol-4-yl)methoxy)benzyl)-8methylnon-6-enamide]
activity at 10 µM [1]: 97.9%
activity at 10 µM [2]: 61.8%
activity at 10 µM [3]: 118%
activity at 10 µM [4]: 99.7%
activity at 10 µM [5]: 90.3%
activity at 10 µM [6]: 64%
activity at 10 µM [7]: 92.7%
activity at 10 µM [8]: 80.9%
activity at 10 µM [9]: 99.8%
activity at 10 µM [10]: 79.3%
activity at 10 µM [11]: 86.4%
activity at 10 µM [12]: 82.9%
activity at 10 µM [13]: 75.3%
activity at 10 µM [14]: 93.7%
activity at 10 µM [15]: 87.2%
activity at 10 µM [16]: 60.6%
activity at 10 µM [17]: 89.6%
activity at 10 µM [18]: 96.2%
activity at 10 µM [19]: 89.5%
activity at 10 µM [20]: 91.7%
activity at 10 µM [21]: 77.4%
activity at 10 µM [22]: 92.7%
activity at 10 µM [23]: 98.4%
activity at 10 µM [24]: 29%
activity at 10 µM [25]: 89.7%
activity at 10 µM [26]: 89%
activity at 10 µM [27]: 76.7%
activity at 10 µM [28]: 95.8%
activity at 10 µM [29]: 76.1%
activity at 10 µM [30]: 90.7%
activity at 10 µM [31]: 99.7%
activity at 10 µM [32]: 99.2%
activity at 10 µM [33]: 97.4%
activity at 10 µM [34]: 105%
activity at 10 µM [35]: 86.1%
activity at 10 µM [36]: 78.2%
